Activity calls are given as the source filed them. The calls are words filed in the database; no cut-off is given here.
Tests used:
[1] = Displacement of [3H]Ro15-1788 from GABA-A receptor benzodiazepine binding site in bovine cerebral cortex membranes after 1 hr; format: cell membranes, Bos taurus, Membrane
[2] = test system: Rattus norvegicus; assay: Induction of acetylcholine release in Harlan Wistar rat parietal cortex at 10 mg/kg, ip measured within 120 mins by microdialysis method; format: functional, organism-based; parameters: dose 10 mg/kg
Outline: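 Microdialysis in the parietal cortex of male Wistar rats, with a horizontal tube implanted at AP 0.5 mm and H 2.3 mm from bregma. One day after surgery the tube was perfused with Ringer containing physostigmine. After a 1 h settling period, 20-min fractions were collected into HCl. Drug was given ip in 1% CMC at time 0. ACh was measured by HPLC with electrochemical detection, n = 6 rats.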

[3] = biological target: T1, Gamma-aminobutyric acid receptor subunit alpha-5 (Homo sapiens) (UniProt P31644); assay: Displacement of [3H]Ro15-1788 from recombinant GABA-A alpha5beta2gamma2 receptor benzodiazepine binding site (unknown origin) at 10 uM after 1 hr relative to control
T1 sequence (whole entry): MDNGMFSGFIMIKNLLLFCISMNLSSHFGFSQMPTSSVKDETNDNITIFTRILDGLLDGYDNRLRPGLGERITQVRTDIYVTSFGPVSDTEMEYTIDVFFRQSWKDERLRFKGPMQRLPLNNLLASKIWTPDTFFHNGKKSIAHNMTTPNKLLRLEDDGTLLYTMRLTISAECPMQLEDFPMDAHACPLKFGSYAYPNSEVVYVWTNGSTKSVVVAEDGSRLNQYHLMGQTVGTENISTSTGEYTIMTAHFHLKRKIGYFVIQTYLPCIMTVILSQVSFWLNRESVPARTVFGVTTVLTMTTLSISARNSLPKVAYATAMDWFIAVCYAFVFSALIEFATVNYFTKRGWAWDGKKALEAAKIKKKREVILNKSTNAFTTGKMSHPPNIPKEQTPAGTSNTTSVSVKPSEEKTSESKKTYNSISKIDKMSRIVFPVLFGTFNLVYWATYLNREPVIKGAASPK

[4] = test system: Mus musculus; assay: Anticonvulsant activity in CD1 albino mouse assessed as protection against pentylenetetrazole-induced convulsions at 10 mg/kg, po administered 30 mins prior to pentylenetetrazole challenge measured over 30 mins (reference value: 7.1%); format: functional
[5] = test system: Rattus norvegicus; assay: Procognitive effect in Harlan Wistar rat assessed as decrease in exploring time of unfamiliar rat during social investigatory behaviour at 1 to 10 mg/kg, po administered 30 mins prior to testing measured for 5 mins by social learning test relative to control; format: functional, organism-based
[6] = test system: Mus musculus; assay: Antiamnesic activity in CD1 albino mouse assessed as reversal of scopolamine-induced amnesia at 1 mg/kg, po administered 30 mins prior to scopolamine challenge measured after 24 hrs by passive avoidance test; format: functional, organism-based; parameters: dose 1 mg/kg
Outline: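 Step-through passive avoidance in male CD-1 mice (22–24 g). Test drugs were given po, suspended in 1% carboxymethylcellulose at 10 ml/kg, 30 min before the training session. For the antiamnesic arm, scopolamine 1.5 mg/kg was injected immediately after punishment. Retention latency was compared with CMC-treated controls, n = 10–12 mice per group.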

Cc1cnn2c1n[n+]([O-])c1ccc(OCc3ccncc3)cc12
Ki [1]: 24.1 nM
Activity [2]: inactive
inhibition [3]: 36%
Activity [4]: 0%
Activity [5]: inactive
Activity [6]: Active

Source: ChEMBL document CHEMBL2346497, “Synthesis of novel cognition enhancers with pyrazolo[5,1-c][1,2,4]benzotriazine core acting at γ-aminobutyric acid type A (GABA(A)) receptor” (Bioorg Med Chem, 2013)
